The subject of one experiment is Proteus mirabilis. Nature of the experiment: In vitro minimum inhibitory concentration was measured against Proteus mirabilis 90 strain. The experiment is classed as functional. In outline: (§1)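 Streptococci were tested on brain heart infusion agar plus 20 units/mL catalase, Proteus on Mueller-Hinton with 3% agar, and others on Mueller-Hinton agar. Inocula were 100-fold-diluted overnight cultures, about 3 × 10^4 CFU/spot, read after overnight incubation at 36 °C.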

Experiment [1] relates to Staphylococcus aureus. Briefly: Tested for its efficacy against systemic murine infection caused by Staphylococcus aureus smith. In kind it is functional. In outline: (§2)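 CD1 Swiss albino mice (18-20 g) were infected intraperitoneally with 0.5 mL of diluted culture. Within 5 min they received 1.0 mL test solution subcutaneously at the dorsal neck, in dilutions spanning 250–0.05 mg/kg. P. aeruginosa groups received a second dose at 3 h. Groups were six mice. ED50 was calculated by Reed–Muench interpolation of cumulative survival.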

The subject of the next experiment is Pseudomonas aeruginosa. Nature of the experiment: Tested for its efficacy against systemic murine infection caused by Pseudomonas aeruginosa 8780. In kind it is functional. In a few lines: as §2
The test system of another experiment is Enterococcus faecalis. Briefly: In vitro minimum inhibitory concentration was measured against Enterococcus faecalis ATCC 29212 strain. In kind it is functional. In outline:
as §1

Experiment [2] relates to Serratia marcescens. Briefly: Tested for its efficacy against systemic murine infection caused by Serratia marcescens SM. In kind it is functional. In a few lines:
as §2

Experiment [3] has as its system Streptococcus pneumoniae. Nature of the experiment: Tested for its efficacy against systemic murine infection caused by Streptococcus pneumoniae 6301. In kind it is functional. In outline: as §2
Experiment [4] has as its system Staphylococcus aureus. Nature of the experiment: In vitro minimum inhibitory concentration was measured against Staphylococcus aureus 67-0 (Methicillin resistant) strain. The experiment is classed as functional.
Another experiment deals with Citrobacter freundii. Briefly: In vitro minimum inhibitory concentration was measured against Citrobacter freundii BS-16 (beta lactamase producer) strain. The experiment is classed as functional. In a few lines: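 MICs were determined by agar dilution with 2-fold dilutions giving final 128–0.0156 µg/mL, extended to 0.000977 µg/mL where needed. Streptococci were tested on brain heart infusion agar plus 20 units/mL catalase, Proteus on Mueller-Hinton with 3% agar, and others on Mueller-Hinton agar. Inocula were 100-fold-diluted overnight cultures, about 3 × 10^4 CFU/spot, read after overnight incubation at 36 °C.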

In experiment [5] the test system is Serratia marcescens. Briefly: In vitro minimum inhibitory concentration was measured against Serratia marcescens 1071(beta lactamase producer) strain. The experiment is classed as functional. In outline: as §1
Experiment [6] concerns Klebsiella pneumoniae. Nature of the experiment: Tested for its efficacy against systemic murine infection caused by Klebsiella pneumoniae A. In kind it is functional. In outline: as §2
Experiment [7] concerns Streptococcus pneumoniae. Nature of the experiment: In vitro minimum inhibitory concentration was measured against Streptococcus pneumoniae 6301 strain. In kind it is functional. In a few lines:
as §1

Experiment [8] has as its system Staphylococcus aureus. Briefly: In vitro minimum inhibitory concentration was measured against Staphylococcus aureus 753 (Methicillin resistant) strain. In kind it is functional.
A further experiment has as its system Micrococcus luteus. Briefly: In vitro minimum inhibitory concentration was measured against Micrococcus luteus ATCC 9341 strain. The experiment is classed as functional. In outline: as §1
In experiment [9] the test system is Klebsiella pneumoniae. Briefly: In vitro minimum inhibitory concentration was measured against Klebsiella pneumoniae A strain. The experiment is classed as functional. In a few lines:
as §1

The next experiment deals with Streptococcus pyogenes. Nature of the experiment: In vitro minimum inhibitory concentration was measured against Streptococcus pyogenes 4 strain. The experiment is classed as functional. In outline: as §1
Experiment [10] deals with T1, Penicillin-binding protein 1B (Escherichia coli K-12) (UniProt P02919).
T1 sequence (whole entry): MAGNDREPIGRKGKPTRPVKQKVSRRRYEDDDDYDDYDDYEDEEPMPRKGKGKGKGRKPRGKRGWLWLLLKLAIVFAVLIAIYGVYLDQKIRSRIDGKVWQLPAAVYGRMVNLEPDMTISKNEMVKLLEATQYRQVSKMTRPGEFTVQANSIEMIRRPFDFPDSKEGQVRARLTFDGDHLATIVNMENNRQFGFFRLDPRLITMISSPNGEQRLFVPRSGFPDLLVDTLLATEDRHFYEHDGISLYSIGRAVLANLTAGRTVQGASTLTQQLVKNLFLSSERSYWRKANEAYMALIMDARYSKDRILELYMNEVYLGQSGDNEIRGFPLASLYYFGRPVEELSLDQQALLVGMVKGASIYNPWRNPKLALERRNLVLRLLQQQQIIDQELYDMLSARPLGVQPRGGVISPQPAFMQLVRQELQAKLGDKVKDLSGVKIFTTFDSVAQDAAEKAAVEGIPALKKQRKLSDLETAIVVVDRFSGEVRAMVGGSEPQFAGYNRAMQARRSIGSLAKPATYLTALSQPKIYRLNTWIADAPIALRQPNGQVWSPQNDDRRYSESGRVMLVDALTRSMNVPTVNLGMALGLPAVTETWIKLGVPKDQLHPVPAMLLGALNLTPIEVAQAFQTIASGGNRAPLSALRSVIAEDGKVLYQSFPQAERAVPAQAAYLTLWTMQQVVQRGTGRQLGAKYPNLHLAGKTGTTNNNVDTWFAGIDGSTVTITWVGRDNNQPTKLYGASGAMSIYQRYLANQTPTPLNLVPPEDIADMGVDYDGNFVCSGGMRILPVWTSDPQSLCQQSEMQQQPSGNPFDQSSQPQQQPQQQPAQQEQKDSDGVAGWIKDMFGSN
Nature of the experiment: Affinity for penicillin binding protein 1b of Escherichia coli UB1005 (DC0) was evaluated. Set-up: unit not given here. In outline: (§3)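 Solubilised membranes from sonicated E. coli UB1005 served as the binding-protein source. Binding was read as inhibition of [14C]penicillin G binding.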

Experiment [11] addresses T2, Peptidoglycan D,D-transpeptidase MrdA (Escherichia coli K-12) (UniProt P0AD65).
T2 sequence (whole entry): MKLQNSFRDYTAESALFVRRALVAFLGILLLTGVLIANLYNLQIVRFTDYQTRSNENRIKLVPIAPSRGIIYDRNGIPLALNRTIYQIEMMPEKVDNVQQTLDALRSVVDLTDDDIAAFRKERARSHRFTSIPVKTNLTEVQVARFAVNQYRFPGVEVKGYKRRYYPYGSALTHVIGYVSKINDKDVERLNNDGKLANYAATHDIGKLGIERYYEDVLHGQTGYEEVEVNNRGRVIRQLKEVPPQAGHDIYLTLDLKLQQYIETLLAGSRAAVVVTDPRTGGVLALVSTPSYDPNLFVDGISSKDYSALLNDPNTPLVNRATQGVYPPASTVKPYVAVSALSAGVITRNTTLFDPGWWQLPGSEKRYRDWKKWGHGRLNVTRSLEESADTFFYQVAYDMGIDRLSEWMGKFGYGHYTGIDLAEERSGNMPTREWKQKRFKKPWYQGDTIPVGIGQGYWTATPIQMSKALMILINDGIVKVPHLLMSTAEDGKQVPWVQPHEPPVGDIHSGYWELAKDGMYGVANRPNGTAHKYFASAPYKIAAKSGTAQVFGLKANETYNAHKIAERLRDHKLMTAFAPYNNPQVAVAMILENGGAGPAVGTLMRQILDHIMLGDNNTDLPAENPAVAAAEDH
Nature of the experiment: Affinity for penicillin binding protein 2 of Escherichia coli UB1005 (DC0) was evaluated. Also on record: unit not given here. In a few lines: as §3

The subject of a further experiment is Escherichia coli. Briefly: Minimum inhibitory concentration against E. coli UB1005 (DC0).
The target of experiment [12] is T3, Penicillin-binding protein 1A (Escherichia coli K-12) (UniProt P02918).
T3 sequence (whole entry): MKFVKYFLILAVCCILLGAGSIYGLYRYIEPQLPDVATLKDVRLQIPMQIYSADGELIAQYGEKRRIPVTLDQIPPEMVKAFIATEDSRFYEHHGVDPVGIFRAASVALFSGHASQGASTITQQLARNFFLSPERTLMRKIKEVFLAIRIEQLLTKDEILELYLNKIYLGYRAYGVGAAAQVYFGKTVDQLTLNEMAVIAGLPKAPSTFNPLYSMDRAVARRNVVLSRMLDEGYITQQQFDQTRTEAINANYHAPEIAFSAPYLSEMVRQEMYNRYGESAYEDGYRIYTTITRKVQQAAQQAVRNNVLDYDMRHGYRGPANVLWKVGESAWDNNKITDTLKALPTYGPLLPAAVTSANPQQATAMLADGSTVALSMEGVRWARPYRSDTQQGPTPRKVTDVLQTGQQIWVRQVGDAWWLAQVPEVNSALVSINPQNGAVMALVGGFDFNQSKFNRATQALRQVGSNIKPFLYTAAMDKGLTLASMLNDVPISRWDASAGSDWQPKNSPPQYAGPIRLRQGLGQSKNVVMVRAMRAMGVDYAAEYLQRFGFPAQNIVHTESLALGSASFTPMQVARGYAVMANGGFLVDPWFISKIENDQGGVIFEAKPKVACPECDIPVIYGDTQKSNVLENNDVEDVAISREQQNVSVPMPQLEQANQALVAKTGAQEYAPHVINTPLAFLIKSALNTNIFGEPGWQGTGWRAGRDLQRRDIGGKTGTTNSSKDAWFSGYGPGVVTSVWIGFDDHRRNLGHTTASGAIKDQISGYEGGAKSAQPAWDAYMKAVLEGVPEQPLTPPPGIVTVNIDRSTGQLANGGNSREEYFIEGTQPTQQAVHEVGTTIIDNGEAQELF
Briefly: Affinity against penicillin binding protein 1a of Escherichia coli UB1005 (DC0) was evaluated. In a few lines: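 Solubilized membranes from sonicated E. coli UB1005 were used. Binding to penicillin-binding proteins was measured as inhibition of [14C]penicillin G binding.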

≈ marks a conversion by molar mass, not a printed value. Where only a bound is given, the exact number is not on record here.

In the case of `O=C(O)c1cn(C2CC2)c2cc(N3CCNCC3)c(F)cc2c1=O` [CIPROFLOXACIN], the MIC worked out at 0.063 µg/mL (≈ 0.19 µM) in the experiment with Proteus mirabilis; 1 µg/mL (≈ 3.02 µM) in the experiment on Enterococcus faecalis; 0.5 µg/mL (≈ 1.51 µM) in the experiment on Staphylococcus aureus [4]; 0.031 µg/mL (≈ 0.0936 µM) in the experiment with Citrobacter freundii; 0.063 µg/mL (≈ 0.19 µM) in the experiment on Serratia marcescens [5]; 1 µg/mL (≈ 3.02 µM) against Streptococcus pneumoniae [7]. In addition, the MIC with Staphylococcus aureus [8] came to 0.25 µg/mL (≈ 0.754 µM); with Micrococcus luteus it was 2 µg/mL (≈ 6.04 µM); against Klebsiella pneumoniae [9] it was 0.25 µg/mL (≈ 0.754 µM); against Streptococcus pyogenes it was 0.5 µg/mL (≈ 1.51 µM). In addition, the ED50 – broadly, the midpoint of the dose-response relation – in the experiment on Staphylococcus aureus [1] was 3 mg/kg; in the experiment on Pseudomonas aeruginosa, 4 mg/kg; with Serratia marcescens [2], below 0.5 mg/kg; with Streptococcus pneumoniae [3], above 100 mg/kg; with Klebsiella pneumoniae [6], 1 mg/kg.

For `CC(C)(O/N=C(\C(=O)N[C@@H]1C(=O)N2C(C(=O)[O-])=C(C[n+]3ccccc3)CS[C@H]12)c1csc(N)n1)C(=O)O`, the Binding affinity is 10 in experiment [10], above 100 in [11] and 10 in experiment [12]. Besides, the MIC in the experiment with Escherichia coli stood at 0.125 µg/mL (≈ 0.229 µM).

These data come from ChEMBL document CHEMBL1127320, “Dual-action cephalosporins incorporating a 3'-tertiary-amine-linked quinolone” (J Med Chem, 1994).
